According to ChEMBL document CHEMBL4014344, “Discovery of the Soluble Guanylate Cyclase Stimulator Vericiguat (BAY 1021189) for the Treatment of Chronic Heart Failure” (J Med Chem, 2017):
The source made the active and inactive calls. The calls are words filed in the database; no cut-off is given here.

What was measured:
[1] = target: Cytochrome P450 3A4 (Homo sapiens, UniProt P08684); assay: Inhibition of human liver microsomes CYP3A4 using midazolam as substrate; assay type: ADME
[2] = Stimulation of rat sGC expressed in CHO cells using GTP as substrate assessed as increase in cGMP formation treated for 6 mins by luminescence assay; assay type: cell-based
Method in brief: (§1)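 CHO reporter cells overexpressing sGC, cultured 1 or 2 d, then loaded 3 h with coelenterazine in calcium-free Tyrode. Compound serial dilutions applied 6 min. Calcium added (final 3 mM) and luminescence read for 40 s by CCD camera. SNAP co-applied at 30 or 100 nM where stated. ODQ condition: 10 μM ODQ pretreatment for 3 h.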

[3] = Drug metabolism in human hepatocytes assessed as CYP-mediated methyl 4,6-diamino-2-(5-fluoro-1H-pyrazolo[3,4-b]pyridin-3-yl)pyrimidin-5-ylcarbamate metabolite formation; assay type: ADME, cell-based
[4] = Stimulation of rat sGC expressed in CHO cells using GTP as substrate assessed as increase in cGMP formation treated for 6 mins in presence of sGC inhibitor ODQ by luminescence assay; assay type: cell-based; method in brief: as §1
[5] = Clearance in iv dosed Beagle dog blood after 24 hrs by LC-MS analysis; assay type: ADME, organism-based, Canis lupus familiaris; conditions: whole blood
Method in brief: (§2)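 Male Wistar rats and female beagle dogs. iv in plasma/DMSO (rat) or H2O/PEG 400/EtOH (dog). Oral gavage in H2O/PEG 400/EtOH for both. Rats jugular-catheterised ≥1 d before dosing. Usually >10 blood samples, at least two after 24 h. Plasma quantified by LC-MS with internal standard. CL, t1/2, Vss and F calculated from plasma curves. Blood clearance via blood/plasma ratio (20 min blood incubation).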

[6] = tested on: Rattus norvegicus; assay: Antihypertensive activity in L-NAME-treated renin transgenic rat co-expressing RenTG(mRRen2)27 assessed as reduction in osteopontin expression at 3 to 10 mg/kg administered qd via oral gavage up to 21 days; assay type: functional, organism-based
Method in brief: (§3)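 Male RenTG(mRRen2)27 rats, 8 weeks old, given L-NAME in drinking water (50 mg/L) throughout. Randomised to placebo (2 mL/kg qd, n = 20) or 3 and 10 mg/kg/day po by gavage qd (n = 15 per group). Tail-cuff blood pressure on day 0, 7, 14 and 21. Plasma taken at day 22 end. Unpaired t test, mean ± SEM.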

[7] = tested on: Aorta; assay: Inhibition of phenylephrine-induced contractions in Chinchilla rabbit aortic rings administered at the beginning of the last resting period of 28 mins; assay type: functional; conditions: Oryctolagus cuniculus
[8] = target: T1, Cytochrome P450 2A6 (Homo sapiens, UniProt P11509); assay: Inhibition of human liver microsomes CYP2A6 using coumarin as substrate; assay type: ADME
T1 sequence (P11509 whole entry): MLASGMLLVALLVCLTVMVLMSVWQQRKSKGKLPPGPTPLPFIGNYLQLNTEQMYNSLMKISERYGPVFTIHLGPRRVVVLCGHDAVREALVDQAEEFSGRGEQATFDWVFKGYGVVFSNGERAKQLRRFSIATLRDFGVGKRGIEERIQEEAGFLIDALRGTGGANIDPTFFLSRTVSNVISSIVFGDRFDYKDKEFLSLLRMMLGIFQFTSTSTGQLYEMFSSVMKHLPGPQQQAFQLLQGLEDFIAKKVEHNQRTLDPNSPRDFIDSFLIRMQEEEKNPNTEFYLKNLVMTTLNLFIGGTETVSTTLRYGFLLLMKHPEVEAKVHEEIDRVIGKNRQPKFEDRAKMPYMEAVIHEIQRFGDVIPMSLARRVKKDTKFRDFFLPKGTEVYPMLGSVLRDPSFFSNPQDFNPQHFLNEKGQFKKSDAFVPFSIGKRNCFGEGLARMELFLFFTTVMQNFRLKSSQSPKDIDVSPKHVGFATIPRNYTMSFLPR

[9] = tested on: Saphenous artery; assay: Vasorelaxant activity in nirate-tolerant Chinchilla rabbit saphenous artery ring administered at the beginning of the last resting period of 28 mins in presence of sorbide dinitrate; assay type: functional; conditions: Oryctolagus cuniculus
[10] = Volume of distribution at steady state in iv dosed Wistar rat after 24 hrs by LC-MS analysis; assay type: ADME, organism-based; conditions: in vivo, read-out: Vdss; method in brief: as §2
[11] = Terminal half life in iv dosed Beagle dog blood after 24 hrs by LC-MS analysis; assay type: ADME, organism-based, Canis lupus familiaris; conditions: whole blood, read-out: beta t1/2 (converted); method in brief: as §2
[12] = tested on: Rattus norvegicus; assay: Effect on mortality in L-NAME-treated renin transgenic rat co-expressing RenTG(mRRen2)27 assessed as increase in survival rate administered qd via oral gavage up to 21 days; assay type: functional
Method in brief: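 L-NAME (50 mg/L, drinking water) treated male RenTG(mRRen2)27 rats aged 8 weeks. Placebo (n = 20) or 3 or 10 mg/kg/day by oral gavage qd (n = 15/group). Survival checked on days 1, 8, 15 and at study end (day 22).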

[13] = tested on: Rattus norvegicus; assay: Antihypertensive activity in L-NAME-treated renin transgenic rat co-expressing RenTG(mRRen2)27 assessed as reduction in proteinuria administered qd via oral gavage up to 21 days; assay type: functional; method in brief: as §3
[14] = Terminal half life in iv dosed Wistar rat blood after 24 hrs by LC-MS analysis; assay type: ADME, organism-based; conditions: whole blood, read-out: beta t1/2 (converted); method in brief: as §2
[15] = tested on: Rattus norvegicus; assay: Effect on mortality in L-NAME-treated renin transgenic rat co-expressing RenTG(mRRen2)27 assessed as survival rate at 3 mg/kg administered qd via oral gavage up to 21 days (reference value: 25%); assay type: functional; conditions: 504 h
[16] = tested on: Heart; assay: Cardiotoxicity in Wistar rat assessed as effect on contractility administered for 20 mins; assay type: toxicity, tissue-based
Method in brief: (§4)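 Male Wistar rats (200−250 g) anesthetized with Narcoren 100 mg/kg ip. Excised heart Langendorff-perfused at constant flow 10 mL/min with Krebs−Henseleit buffer gassed with 95% O2/5% CO2. Values expressed as relative change from baseline before compound application.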

[17] = Stimulation of rat sGC expressed in CHO cells using GTP as substrate assessed as increase in cGMP formation treated for 6 mins in presence of 30 nM SNAP by luminescence assay; assay type: cell-based; method in brief: as §1
[18] = tested on: Saphenous artery; assay: Vasorelaxant activity in normal Chinchilla rabbit saphenous artery ring administered at the beginning of the last resting period of 28 mins; assay type: functional; conditions: Oryctolagus cuniculus
[19] = Oral bioavailability in Beagle dog administered via oral gavage after 24 hrs by LC-MS analysis; assay type: ADME, organism-based, Canis lupus familiaris; conditions: in vivo; method in brief: as §2
[20] = tested on: Heart; assay: Cardiotoxicity in Wistar rat assessed as effect on heart rate administered for 20 mins; assay type: toxicity, tissue-based; method in brief: as §4
[21] = Clearance in rat hepatocytes at 1 uM up to 90 mins by LC-MS/MS analysis; assay type: ADME, cell-based, Hepatocyte
Method in brief: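 Rat hepatocytes at 1 × 10^6 viable cells/mL (trypan blue-corrected) in Williams' medium E, 1 μM substrate, MeCN ≤1%, 37 °C, pH 7.4. Sampled at 2−90 min, quenched with MeCN, analysed by LC-MS/MS.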

[22] = tested on: Heart; assay: Antihypertensive activity in Wistar Langendorff-perfused heart rat model assessed as reduction in coronary perfusion pressure administered for 20 mins; assay type: functional, tissue-based; method in brief: as §4

Chain of Cytochrome P450 3A4 (P08684 whole entry): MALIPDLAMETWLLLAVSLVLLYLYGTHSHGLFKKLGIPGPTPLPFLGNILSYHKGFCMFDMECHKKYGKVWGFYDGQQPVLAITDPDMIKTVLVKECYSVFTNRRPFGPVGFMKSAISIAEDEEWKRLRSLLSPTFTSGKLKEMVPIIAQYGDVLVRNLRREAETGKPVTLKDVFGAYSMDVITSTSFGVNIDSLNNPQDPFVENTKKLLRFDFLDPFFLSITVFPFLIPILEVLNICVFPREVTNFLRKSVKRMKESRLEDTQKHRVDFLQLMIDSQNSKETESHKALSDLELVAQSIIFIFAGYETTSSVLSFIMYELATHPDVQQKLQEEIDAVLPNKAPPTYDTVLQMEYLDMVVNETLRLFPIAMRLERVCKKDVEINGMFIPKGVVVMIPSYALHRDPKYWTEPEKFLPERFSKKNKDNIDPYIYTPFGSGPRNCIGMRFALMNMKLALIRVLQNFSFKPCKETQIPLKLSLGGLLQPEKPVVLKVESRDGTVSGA

COC(=O)Nc1c(N)nc(-c2nn(Cc3ccccc3F)c3ncc(F)cc23)nc1N [VERICIGUAT]
IC50 [1]: > 50000 nM
EC50 [2]: 1000 nM
Drug metabolism [3]: Metabolite_Detected
EC50 [4]: 256 nM
clearance [5]: 3.33 mL/min/kg
Activity [6]: Active
IC50 [7]: 692 nM
IC50 [8]: > 50000 nM
IC50 [9]: 5.8 nM
Vd [10]: 1 L/kg
half-life [11]: 6.2 h
Activity [12]: Dose-dependent effect
Activity [13]: Dose-dependent effect
half-life [14]: 3.4 h
survival at 3 mg/kg [15]: 70%
Activity [16]: Non-Toxic
EC50 [17]: 39 nM
IC50 [18]: 5.6 nM
bioavailability [19]: 75%
Activity [20]: Non-Toxic
CLhep predicted at 1 µM [21]: 1.67 mL/min/kg
Activity [22]: Dose-dependent effect
